Assay outcomes from PubChem.
EWS-Fli block – EWS/Fli-driven NR0B1 reporter inhibitors, primary screen, A673 cells, NR0B1 luciferase, luminescence, MLPCN library | inhibition, % at 12.6 µM | AID 651661, 2012 | 0.67% of 350,000 active | viability-normalised;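 active means mean inhibition of at least 50% after viability correction, with every replicate also passing that limit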;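 further: firefly luciferase signal divided by Alamar Blue viability fluorescence both relative to DMSO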
E-selectin induc – E-selectin induction in HUVECs, primary screen, imaging, HUVEC, immunofluorescence imaging, single point | normalized: neutral wells 0, TNF-alpha wells 100 | activation, % at 7.58 µM | 0.37% of 260,000 active | AID 686992, 2013;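 active means mean E-selectin-positive cell signal at least 10% of the positive control, reached in at least 60% of replicates, without over 20% cell loss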
Target sequence (P16581 whole entry, looked up): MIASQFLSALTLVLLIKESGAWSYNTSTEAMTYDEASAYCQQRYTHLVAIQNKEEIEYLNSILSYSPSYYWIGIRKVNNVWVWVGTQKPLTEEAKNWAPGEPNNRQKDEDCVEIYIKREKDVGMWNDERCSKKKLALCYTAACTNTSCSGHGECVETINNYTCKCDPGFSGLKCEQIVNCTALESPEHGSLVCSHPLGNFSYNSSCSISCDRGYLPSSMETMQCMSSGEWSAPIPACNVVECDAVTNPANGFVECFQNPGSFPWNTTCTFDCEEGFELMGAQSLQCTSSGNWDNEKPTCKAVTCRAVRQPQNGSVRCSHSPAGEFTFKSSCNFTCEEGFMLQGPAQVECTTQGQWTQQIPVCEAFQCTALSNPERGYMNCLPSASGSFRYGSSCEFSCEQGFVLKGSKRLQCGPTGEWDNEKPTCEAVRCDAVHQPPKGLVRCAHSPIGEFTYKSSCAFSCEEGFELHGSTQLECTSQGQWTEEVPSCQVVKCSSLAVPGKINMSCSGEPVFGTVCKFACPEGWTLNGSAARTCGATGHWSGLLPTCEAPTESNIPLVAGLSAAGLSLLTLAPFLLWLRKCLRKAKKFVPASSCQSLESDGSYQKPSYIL
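Read-out: % PE-positive cells | Test system: HUVEC | Doses: One compound dose added by pin transfer | Buffer or medium: EGM-2 over gelatin coat | Signal: Immunofluorescence imaging | Benchmarks: TNF-alpha, DMSO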
LGR2 antag – inhibitors of bursicon-induced LGR2 CRE-luciferase signal, primary screen, cell-based, HEK293, CRE-luciferase reporter, bursicon stimulation; inhibition, % at 9.99 µM; 0.35% of 380,000 active; bursicon-stimulated, 4 h; Drosophila bursicon receptor LGR2 (rickets);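 active means drop in luminescence signal, shown as inhibition above about 50% in the replicate tests, limit read from the data, passing the limit was not always enough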;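 further: agonist challenge used bursicon conditioned medium at about half maximal strength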
rRNA inh HTS – reduced GFP signal of wild-type E. coli, primary screen, bacterial rRNA inhibitor project, GFP/RFP fluorescence, OD600, single point | E. coli WT GFP vs humanized-ribosome RFP mutants, 24 h; stronger effect = lower value; DMSO median 0, no signal -100 | 1.6% of 350,000 active | GFP signal change (wild-type ribosome), % (concentration not given with the values);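 active means significant combined selectivity score with lowered wild-type GFP, culture density cut under 30%, mutant RFP and density less affected; inactive means any of these conditions unmet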
* = called active by the depositor. Hits are enriched below; roughly 2.4% of the tested compounds scored in any of these assays.

For Cc1cccc(C(=O)Nc2ccc(C(=O)/C=C/c3ccncc3)cc2)c1 the results were EWS-Fli block 70.7*, LGR2 antag -4.1 and rRNA inh HTS -6.3.
`C[C@H]1CN([C@@H](C)CO)C(=O)c2cc(NC(=O)CCCCCC(=O)Nc3ccccc3N)ccc2O[C@H]1CN(C)S(=O)(=O)c1cn(C)cn1` gave EWS-Fli block -9.3, E-selectin induc -4.4, LGR2 antag 3.1 and rRNA inh HTS 2.2.
Screening CCc1ccc(NC(=O)COC(=O)CCCC2=NS(=O)(=O)c3ccccc3N2)cc1 returned EWS-Fli block -3.1, E-selectin induc 0.0, LGR2 antag -4.3 and rRNA inh HTS -17.0*.
Cc1cccc(S(=O)(=O)NC[C@@H]2CC[C@H]3NC[C@H]3O2)c1 was read as EWS-Fli block -8.5.
For N#Cc1c(NC(=O)c2ccccc2Cl)n(Cc2ccccc2)c2nc3ccccc3nc12 the results were EWS-Fli block 2.3, E-selectin induc -0.8, LGR2 antag 19.0 and rRNA inh HTS -16.6*.
For CN(C)S(=O)(=O)c1cccc(N=C2NN=C(c3ccccc3)CS2)c1 the results were EWS-Fli block 17.5, LGR2 antag 11.3 and rRNA inh HTS 3.6.
For CC(C)C#Cc1cnc2c(c1)C(=O)N([C@@H](C)CO)C[C@H](C)[C@@H](CN(C)C(=O)CCN1CCCCC1)O2 the results were EWS-Fli block 1.0, E-selectin induc 0.5, LGR2 antag 3.9 and rRNA inh HTS 6.8.
`CCc1ccc(-c2nc(CSCC(=O)NCc3ccco3)c(C)o2)cc1` gave EWS-Fli block 83.6*, E-selectin induc 2.0, LGR2 antag 0.8 and rRNA inh HTS -21.4.
`Cc1ccc(C#N)c(SCc2cccc(Br)c2)n1` gave EWS-Fli block -17.1 and LGR2 antag -8.0.
`C[C@H]1CN([C@@H](C)CO)S(=O)(=O)c2ccc(C#CC3(O)CCCC3)cc2O[C@@H]1CN(C)C(=O)Cc1ccncc1` gave EWS-Fli block 0.3, E-selectin induc 0.5, LGR2 antag -49.7 and rRNA inh HTS -1.1.
For O=C(C[C@@H]1C[C@@H]2c3cc(NC(=O)c4ccc5c(c4)OCO5)ccc3O[C@@H]2[C@@H](CO)O1)NCc1ccc(Oc2ccccc2)cc1 the results were EWS-Fli block inconclusive, E-selectin induc -0.2, LGR2 antag 68.1* and rRNA inh HTS -3.2.
`CCOc1ccccc1C1NC(=O)NC(C)=C1C(=O)OCc1ccccc1` (stereo not given) gave EWS-Fli block -7.6, LGR2 antag 2.7 and rRNA inh HTS -21.9.
For c1ccc(SCc2nc(-c3cccnc3)no2)cc1 the results were LGR2 antag -29.2.
For COc1ccc(C(=O)NNC(=O)c2cccc(F)c2)cc1 the results were EWS-Fli block -6.0, LGR2 antag -7.3 and rRNA inh HTS -23.2*.
`C[C@H](CO)N1C[C@H](C)[C@@H](CN(C)Cc2ccc(C(=O)O)cc2)OCc2cn(nn2)CCCC1=O` gave EWS-Fli block -2.9, E-selectin induc -0.1, LGR2 antag -8.8 and rRNA inh HTS -0.4.
`CO[C@@H]1CN(C)C(=O)c2cc(NC(=O)C3CC3)ccc2OC[C@@H](C)N(Cc2ccccc2C(=O)O)C[C@H]1C` gave EWS-Fli block -8.5, E-selectin induc -0.1 and LGR2 antag -20.5.
For C[C@@H]1CN([C@H](C)CO)S(=O)(=O)c2ccc(-c3ccc(C(=O)N(C)C)cc3)cc2O[C@H]1CN(C)C(=O)C1CC1 the results were EWS-Fli block 4.1, E-selectin induc 1.0, LGR2 antag -2.2 and rRNA inh HTS -1.5.
`O=C(C[C@@H]1C[C@@H]2c3cc(NC(=O)NC4CCCC4)ccc3O[C@@H]2[C@H](CO)O1)NCc1ccccn1` gave EWS-Fli block -6.7, E-selectin induc -0.1, LGR2 antag 21.8 and rRNA inh HTS 4.3.
Screening Cc1cc(C)nc(NC(N)=NC(C)c2ccccc2)n1 (stereo not given) returned EWS-Fli block -3.2, E-selectin induc 185.3*, LGR2 antag -13.0 and rRNA inh HTS -20.4.
`COC(=O)[C@H](Cc1ccccc1)NCCCn1cnc(C(=O)Nc2ccc(C)c(C)c2)n1` gave EWS-Fli block -7.8, E-selectin induc -1.3, LGR2 antag 27.1 and rRNA inh HTS -35.0*.
For CN(C)c1ccc2c(c1)[C@@H]1C[C@@H](CC(=O)NCc3ccc(-c4ccccc4)cc3)O[C@@H](CO)[C@@H]1O2 the results were EWS-Fli block 54.6*, E-selectin induc 2.2, LGR2 antag -19.2 and rRNA inh HTS -10.7.
For CN1CC(c2ccccc2)Oc2ccccc2C1=S (stereo not given) the results were EWS-Fli block -4.0, LGR2 antag -8.4 and rRNA inh HTS -36.2*.
For Cc1ccc(-c2ccc(C3[C@H]4CNC[C@@H]3N4C(=O)Nc3ccccc3Cl)cc2)cc1 (stereo not given in full) the results were EWS-Fli block -3.2, E-selectin induc -0.1, LGR2 antag -12.6 and rRNA inh HTS -50.5.
CCCn1c(N2CCN(C(=O)Nc3ccc(Cl)cc3)CC2)nc2ccccc21 was read as EWS-Fli block 2.8, E-selectin induc 1.8, LGR2 antag -8.2 and rRNA inh HTS -26.2*.
`O=C(NCc1cccs1)C1Cc2c(-c3ccc(Cl)cc3)ccnc2O1` (stereo not given) gave EWS-Fli block 69.9*, E-selectin induc 1.2 and rRNA inh HTS -14.5.
CN1CCN(C(=O)C[C@H]2CC[C@@H]3[C@H](COC[C@H](O)CN3S(=O)(=O)c3cccc(Cl)c3)O2)CC1 was read as EWS-Fli block 3.1, E-selectin induc -0.1, LGR2 antag 8.5 and rRNA inh HTS -0.3.
`COc1cccc(CNC(=O)c2ccc(OC)c(S(=O)(=O)NC3CCCC3)c2)c1` gave EWS-Fli block -1.2, E-selectin induc 1.0, LGR2 antag -15.1 and rRNA inh HTS -4.3.
Screening COc1ccc(C(=O)O/N=C(\N)c2ccccc2)cc1 returned EWS-Fli block 20.8, E-selectin induc 0.6, LGR2 antag 79.5* and rRNA inh HTS 6.1.
For COc1ccc(C(=O)Nc2ccc3[nH]c(-c4cccc(OC)c4)cc(=O)c3c2)cc1 the results were EWS-Fli block 57.4*, E-selectin induc 0.7, LGR2 antag -1.1 and rRNA inh HTS 5.8.
Screening C[C@H]1CN([C@@H](C)CO)C(=O)c2cc(NC(=O)Cc3cn(C)c4ccccc34)ccc2O[C@@H]1CN(C)Cc1ccc2c(c1)OCO2 returned EWS-Fli block 21.9, E-selectin induc -8.4, LGR2 antag 0.3 and rRNA inh HTS -2.7.
